In ChEMBL document CHEMBL1128301, “Cephalosporin derivatives of doxorubicin as prodrugs for activation by monoclonal antibody-beta-lactamase conjugates” (J Med Chem, 1995):

Tests used:
[1] = substrate: COc1cccc2c1C(=O)c1c(O)c3c(c(O)c1C2=O)C[C@@](O)(C(=O)CO)C[C@@H]3OC1CC(NC(=O)OCC2=C(C(=O)O)N3C(=O)[C@@H](NC(=O)CCCC(=O)O)[C@H]3SC2)C(O)C(C)O1; assay: The kinetic constant(Km) value as spectrophotometrically by using Enterobacter cloacae P99 beta-lactamase (ECIbL) enzyme as catalyst
In short: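 Initial-velocity kinetics at 23 °C in PBS with 12.5 μg/mL bovine serum albumin. […] Hydrolysis followed by absorbance change at 230 nm or 260 nm, linear over 1 min. Km from direct linear plots, mean of at least three independent experiments.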

[2] = substrate: COc1cccc2c1C(=O)c1c(O)c3c(c(O)c1C2=O)C[C@@](O)(C(=O)CO)C[C@@H]3OC1CC(NC(=O)OCC2=C(C(=O)O)N3C(=O)[C@@H](NC(=O)CCCC(=O)O)[C@H]3SC2)C(O)C(C)O1; assay: The kinetic constant(Km) value as spectrophotometrically by using Bacillus cereus beta-lactamase (BCbL) enzyme as catalyst
In short: (§1)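 Spectrophotometric hydrolysis at 23 °C in PBS with 12.5 μg/mL BSA. EClbL was used at 0.1 μg/mL; BCbL and ECbL at 1.0 μg/mL. […] Initial velocities were linear over 1 min.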

[3] = substrate: COc1cccc2c1C(=O)c1c(O)c3c(c(O)c1C2=O)C[C@@](O)(C(=O)CO)C[C@@H]3OC1CC(NC(=O)OCC2=C(C(=O)O)N3C(=O)[C@@H](NC(=O)CCCC(=O)O)[C@H]3SC2)C(O)C(C)O1; assay: The kinetic constant(Km) value as spectrophotometrically by using Escherichia coli TEM-1 beta-lactamase (ECbL) enzyme as catalyst; in short: as §1

B1: Beta-lactamase (Enterobacter cloacae), P05364 (protein)
chain: MMRKSLCCALLLGISCSALATPVSEKQLAEVVANTITPLMKAQSVPGMAVAVIYQGKPHYYTFGKADIAANKPVTPQTLFELGSISKTFTGVLGGDAIARGEISLDDAVTRYWPQLTGKQWQGIRMLDLATYTAGGLPLQVPDEVTDNASLLRFYQNWQPQWKPGTTRLYANASIGLFGALAVKPSGMPYEQAMTTRVLKPLKLDHTWINVPKAEEAHYAWGYRDGKAVRVSPGMLDAQAYGVKTNVQDMANWVMANMAPENVADASLKQGIALAQSRYWRIGSMYQGLGWEMLNWPVEANTVVEGSDSKVALAPLPVAEVNPPAPPVKASWVHKTGSTGGFGSYVAFIPEKQIGIVMLANTSYPNPARVEAAYHILEALQ
Km [1]: 83 µM

B2: Metallo-beta-lactamase type 2 (Bacillus cereus), P14488 (protein)
chain: MKNTLLKLGVCVSLLGITPFVSTISSVQAERTVEHKVIKNETGTISISQLNKNVWVHTELGYFSGEAVPSNGLVLNTSKGLVLVDSSWDDKLTKELIEMVEKKFKKRVTDVIITHAHADRIGGMKTLKERGIKAHSTALTAELAKKNGYEEPLGDLQSVTNLKFGNMKVETFYPGKGHTEDNIVVWLPQYQILAGGCLVKSASSKDLGNVADAYVNEWSTSIENVLKRYGNINLVVPGHGEVGDRGLLLHTLDLLK
Km [2]: 56 µM

B3: Beta-lactamase TEM (Escherichia coli), P62593 (protein)
chain: MSIQHFRVALIPFFAAFCLPVFAHPETLVKVKDAEDQLGARVGYIELDLNSGKILESFRPEERFPMMSTFKVLLCGAVLSRVDAGQEQLGRRIHYSQNDLVEYSPVTEKHLTDGMTVRELCSAAITMSDNTAANLLLTTIGGPKELTAFLHNMGDHVTRLDRWEPELNEAIPNDERDTTMPAAMATTLRKLLTGELLTLASRQQLIDWMEADKVAGPLLRSALPAGWFIADKSGAGERGSRGIIAALGPDGKPSRIVVIYTTGSQATMDERNRQIAEIGASLIKHW
Km [3]: 73 µM
